Sampled rows, rich in hits. Any-hit rate of the full collection: about 1.4%.
HDAC3 inh – HDAC3 deacetylase inhibitors, primary screen, biochemical, fluorescence, cell-free homogeneous. actives 0.15% (n = 320,000). recombinant HDAC3, fluorogenic peptide/trypsin coupled. inhibition, % at 8.3 µM. Histone deacetylase 3 (Homo sapiens), O15379; in the data active = inhibition above about 26%, passing the limit was not always enough; inconclusive = no clear call, values can overlap the other calls
Target sequence (O15379 whole entry, looked up): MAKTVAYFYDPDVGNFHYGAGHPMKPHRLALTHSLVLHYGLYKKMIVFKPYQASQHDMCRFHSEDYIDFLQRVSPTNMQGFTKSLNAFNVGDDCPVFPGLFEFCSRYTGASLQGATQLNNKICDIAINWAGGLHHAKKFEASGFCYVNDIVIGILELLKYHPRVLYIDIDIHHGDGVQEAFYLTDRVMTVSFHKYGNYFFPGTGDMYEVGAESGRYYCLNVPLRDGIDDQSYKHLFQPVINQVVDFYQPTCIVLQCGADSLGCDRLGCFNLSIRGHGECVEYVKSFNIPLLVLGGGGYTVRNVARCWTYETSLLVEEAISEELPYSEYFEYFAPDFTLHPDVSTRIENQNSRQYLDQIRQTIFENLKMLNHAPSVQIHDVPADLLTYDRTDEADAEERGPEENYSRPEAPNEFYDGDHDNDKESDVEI
CR mimetic SO – reduction of superoxide in aged yeast, primary screen, HTS; AID 2690, 2010; superoxide response (% of plate mean), % at 10 µM; S. cerevisiae aged cells, superoxide DHE fluorescence; hits give low values; actives 0.18% (n = 330,000);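 active = superoxide response under a set limit, about three screen SD below normal, cut at about 65% in these data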;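 also: yeast aged for seven days with compound at 30 °C before DHE staining; 100% = average MFI of all compound-treated wells on the plate with controls excluded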
Efflux pump inh – inhibitors of Candida efflux pumps in yeast, primary screen, S. cerevisiae, Nile Red, multiplex | inhibition, % at 10 µM | actives 0.44% (n = 330,000) | AID 485275, 2010 | S. cerevisiae Candida pump triplex;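 active = plate passing quality check with inhibition over a set limit, or well fluorescence over plate mean plus 4 SD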;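 also: Nile Red retained in pooled yeast measured as flow cytometry median fluorescence; 0% = buffer negative control and 100% = Enniatin B positive control; higher means more Nile Red kept so more efflux inhibition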
IDE inh – human IDE inhibitors in live cells, primary screen, fluorescence polarization, HEK cells, FAbetaB substrate; Insulin-degrading enzyme (Homo sapiens), P14735; FAbetaB cleavage; inhibition, % at 5.59 µM; actives 0.41% (n = 320,000);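 active = percent inhibition above the average of all tested compounds plus 3 SD, set per screening campaign, cut at about 16% in these data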;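 also: IDE supplied by intact live HEK cells; FP after avidin binding of uncleaved biotin substrate so inhibition keeps polarization high; 0% = DMSO wells and 100% = 60 µM reference IDE inhibitor Ii1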
IDE cell activ – human IDE activators in live cells, primary screen, fluorescence polarization, HEK cells, FAbeta-B substrate | Insulin-degrading enzyme (Homo sapiens), P14735 | FAbeta-B cleavage; 0% vehicle, 100% cell-free pure enzyme wells | activation, % at 5.96 µM | actives 0.073% (n = 340,000) | AID 493087, 2011;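 active = activation above the mean of all tested compounds plus 3 SD, set per screening campaign, cut at about 17% in these data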
Tb MetRS inh – T. brucei MetRS inhibitors, primary screen, biochemical, luminescence; methionyl-tRNA synthetase (Trypanosoma brucei brucei); purified T. brucei MetRS, ATP depletion, Kinase-Glo luminescence; inhibition, % at 11.9 µM; actives 0.4% (n = 360,000); AID 624268, 2012;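 active = inhibition above a per-plate cutoff of the control wells' mean inhibition plus 3 SD, cut at about 5.5% in these data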;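 also: 0% = DMSO wells median and 100% = median of wells with control inhibitor compound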
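Dosing: 11.9 µM single point; system: parasite MetRS enzyme; technique: luminescence of leftover ATP; times: 15 min enzyme-compound preincubation, 2 h reaction, 10 min detection, 25 °C; replicates: each compound tested once; read-out basis: percent inhibition relative to median high and low control wells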
Active calls of the source: *; ? = inconclusive; nt = no result shown.

SMILES	HDAC3 inh	CR mimetic SO	Efflux pump inh	IDE inh	IDE cell activ	Tb MetRS inh
Cc1ccc(S(=O)(=O)N2CC(CO)=CCC2c2ccccc2)cc1 (stereo unspecified)	nt	nt	nt	nt	nt	-1
O=C(O)C1=C[C@@H](c2ccc(C(F)(F)F)cc2)C[C@@H](OCc2ccc(CO)cc2)O1	34*	108	0	-11	-2	0
C#CCOCCOCCOCCNc1nc(N2CCN(C(=O)CCCCCCCCCCNC(=O)[C@H](CO)n3cc(CCCSC)nn3)CC2)nc(N2CCN(C(=O)CCCCCCCCCCNC(=O)[C@H](CCCCN)n3cc(CCO)nn3)CC2)n1	20	92	0	5	22*	0
Cc1ccc(CN2C(=O)CSC2c2ccccc2F)cc1 (stereo unspecified)	4	91	0	5	3	-1
COc1ccc(N2CSC3=C(C#N)C(c4ccc(OC)c(OC)c4)CC(=O)N3C2)c(OC)c1 (stereo unspecified)	40*	103	0	2	-12	1
CC(C)(C)OC(=O)C[C@H]1C/C=C\C[C@@H](CC(=O)N(CCO)Cc2ccccc2)C(=O)N[C@@H](Cc2ccccc2)COC1=O	10	98	0	3	6	0
C/C(=N/NC(=O)c1ccccc1)C1=C(O)CC(C)(C)CC1=O	71*	109	0	2	-3	0
O=C(CCNS(=O)(=O)c1ccc(F)c(F)c1)NCCN1CCOCC1	-12	101	0	4	2	-1
Cc1ccccc1-c1nc(CSc2nc3c(c(=O)[nH]2)CCC3)c(C)o1	7	117	0	-2	2	0
Cc1ccc(C(=O)N/N=C/c2nc3ccccc3n2C)cc1	-1	117	0	-1	-2	-1
COC(=O)C(/C=N/OCc1ccc([N+](=O)[O-])cc1)NC(=O)c1cccc(Cl)c1 (stereo unspecified)	44*	106	0	-2	5	-1
S=C(NCCSCc1ccccc1Cl)Nc1ccccc1	2	105	0	0	2	2
COc1ccc(CC(=O)NNC(=O)COc2ccc(Cl)cc2C)cc1S(=O)(=O)N1CCOCC1	3	65*	0	4	3	0
OCCCc1nc2n(n1)C(c1cccs1)C=C(c1ccccc1)N2 (stereo unspecified)	-36	101	0	78*	nt	nt
Cc1ccc(/C=c2/sc3nnc(-c4ccccc4Cl)n3c2=O)o1	4	96	0	4	-3	-1
O=C(Nc1ccc(Nc2ccccc2)cc1)c1ccc(Cl)cc1	-4	105	0	7	-3	0
COC(=O)c1ccc(NC(=O)C2C3CCC(C3)C2C(=O)O)cc1 (stereo unspecified)	3	106	0	2	4	-1
COc1cccc(C2CC(OCCF)=CC(=O)O2)c1 (stereo unspecified)	nt	nt	nt	nt	nt	0
CCCN(CCC)Cc1c(C(=O)N/N=C/c2c[nH]c3ccccc23)nnn1-c1nonc1N	32*	101	0	-5	-3	2
C[C@H](CO)N1C[C@H](C)[C@@H](CN(C)Cc2ccncc2)Oc2c(NC(=O)CCCCCC(=O)Nc3ccccc3N)cccc2C1=O	57*	115	0	0	2	0
COC(=O)c1ccc(OC(=O)c2cccs2)cc1	63*	91	0	4	-1	0
O=C(COC(=O)c1ccc(Cl)nc1)NCc1ccc(F)cc1	-14	93	0	-3	1	0
Nc1cc(OC(=O)c2cccs2)nn1S(=O)(=O)c1ccc(F)cc1	70*	90	0	6	4	0
COc1ccc(Cn2c(SCc3ccc(C)cc3)nc3cc(OC)c(OC)cc3c2=N)cc1Cl	1	84	0	1	20*	-1
CN(C)CCCOc1ccc(Cl)cc1Br	-1	105	0	-1	-5	5.9*
SMILES	HDAC3 inh	CR mimetic SO	Efflux pump inh	IDE inh	IDE cell activ	Tb MetRS inh
CC(Oc1cccc([N+](=O)[O-])c1)C(=O)NCCC1=CCCCC1 (stereo unspecified)	5	98	0	2	1	0
O=C(Oc1ccc(N(Cc2cccs2)C2=NS(=O)(=O)c3ccccc32)cc1)c1ccco1	58*	110	0	0	0	-1
C=CC[C@H](CC(=O)N(CCO)Cc1ccccc1)C(=O)N[C@@H](COC(=O)[C@@H](CC=C)CC(=O)OC(C)(C)C)Cc1c[nH]c2ccccc12	40*	93	0	3	5	0
Cc1ccc(S(=O)(=O)N2[C@@H](Cc3ccccc3)CO[C@H]2CC(=O)c2cccc3ccccc23)cc1	nt	nt	nt	nt	nt	-1
Cc1ccc(C)c(N2CCN(S(=O)(=O)c3c(C)noc3/C=C/N(C)C)CC2)c1	nt	95	0.8*	-2	-4	-1
CS(=O)(=O)CCC(C(=O)OCC(=O)c1ccc(Cl)cc1)N1C(=O)c2ccccc2C1=O (stereo unspecified)	-1	77	0	-2	-2	0
COc1ccccc1C(=O)NC(CCSC)C(=O)NNC(=O)c1ccccc1O (stereo unspecified)	3	64*	0	-2	1	-1
O=C(c1cc([N+](=O)[O-])ccc1N1CCOCC1)N1CCCCC1	5	103	0	-4	1	1
NC(CO)c1cn([C@@H](CCC(=O)O)C(=O)N2CCNCC2)nn1 (stereo partly specified)	-5	102	0	1	22*	0
Nc1cc(=O)nc(SCC(=O)Nc2cccc3ccccc23)n1CCc1ccccc1	2	101	0	4	4	1
